High-throughput results from PubChem BioAssay.
A selection: hits, their analogues and other compounds. The true share with any hit is near 2.7%.
OX1R antag-1 – antagonists of human orexin 1 receptor (OX1R) | O43613 | OX1R-expressing cells, FRET antagonist read-out | inhibition, % at 6.6 µM | hit rate 1.8% among 330,000 | AID 485270; in the data active = inhibition mostly above about 38%, no sharp cut-off; inactive = mostly below about 40%
OXTR agonist – agonists of human oxytocin receptor | CHO-OTR cells, Fluo-8 calcium fluorescence; normalized: DMSO 0%, oxytocin 100% | activation, % at 3 µM | P30559 | hit rate 0.32% among 320,000;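 active = activation above the mean of all tested compounds plus 3 SD, cutoff set per screening run, cut at about 20% in these data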;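 note: peak over basal fluorescence ratio from a 100 s FLIPR kinetic read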
Target sequence (P30559 whole entry, looked up): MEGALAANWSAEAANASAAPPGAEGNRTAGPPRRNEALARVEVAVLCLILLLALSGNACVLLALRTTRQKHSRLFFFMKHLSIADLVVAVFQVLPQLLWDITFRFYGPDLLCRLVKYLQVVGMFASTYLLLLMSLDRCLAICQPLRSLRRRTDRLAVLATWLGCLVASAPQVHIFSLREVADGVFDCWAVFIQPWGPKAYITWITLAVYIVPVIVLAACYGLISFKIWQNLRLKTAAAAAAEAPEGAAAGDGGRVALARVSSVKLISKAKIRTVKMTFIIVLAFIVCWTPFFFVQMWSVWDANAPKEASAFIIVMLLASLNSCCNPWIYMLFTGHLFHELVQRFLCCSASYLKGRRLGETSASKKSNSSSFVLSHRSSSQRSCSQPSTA
CHO parental Ca – counter-screen: ATP calcium response change in parental CHO cells. AID 463079. hit rate 0.63% among 330,000. parental CHO-K1, ATP-induced calcium, Fluo-8 fluorescence. inhibition, % at 5.6 µM;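 active = inhibition above that plate's mean sample inhibition plus 3 SD, cut at about 26% in these data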
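Assay system: parental CHO cells; Read-out basis: percent inhibition of ATP-evoked calcium rise, normalized to controls; Benchmarks: ATP and no-ATP DMSO wells; Compound dosing: single nominal dose of 5.6 µM per compound; Signal: Fluo-8 calcium dye fluorescence; Also added: ATP as calcium-mobilizing challenge; Repeats: singlicate.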
OXTR potentiate – potentiates the human oxytocin receptor response; hit rate 0.061% among 320,000; CHO-OTR cells, Fluo-8 calcium fluorescence, potentiator mode; 0% = oxytocin EC15, 100% = EC100; P30559; AID 2445; activation, % at 3 µM;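 active = activation above that plate's cutoff, the mean activation of tested compounds plus 3 SD, cut at about 6.6% in these data, passing the limit was not always enough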
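test system = CHO-OTR cells, human receptor | compound = single-point 3.0 µM | schedule = 6 min compound pre-incubation at room temperature, 100 s kinetic read | signal = Fluo-8 no-wash calcium dye fluorescence, excitation 470-495 nm, emission 515-575 nm | repeats = single well per compound, singlicate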
OX1R antag-2 – blocks the human orexin 1 receptor. O43613. CHO/OX1R cells, Fluo-8 calcium fluorescence, orexin A. inhibition, % at 5 µM. hit rate 0.43% among 330,000;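 active = inhibition above its plate's threshold, mean inhibition of all tested compounds on the plate plus 3 SD, cut at about 37% in these data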
V1R ag counter – activates human V1a receptor in oxytocin agonist counter-screen. P37288. CHO-V1R cells, Fluo-8 calcium fluorescence, agonist mode; 0% DMSO, 100% 3 nM vasopressin. activation, % at 3 µM. hit rate 0.25% among 320,000. AID 2797;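 active = activation above the mean activation of all tested compounds plus 3 SD, per screening run, cut at about 20% in these data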;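 note: signal is peak over basal fluorescence ratio across a 100 second FLIPR read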
Of the large screens only hits and unclear results are named; the others gave an inactive call.

COc1ccc(-c2cc(C(=O)O)c3c(C)nn(-c4ccccn4)c3n2)cc1	none
O=C(CNC(=O)c1n[nH]c2ccccc12)Nc1ccc(F)c(F)c1F	none
O=C(CN1C(=O)CCSc2ccc(S(=O)(=O)N3CCCC3)cc21)Nc1ccccc1	none
Cc1ccc(N=Nc2c(N)n[nH]c2N)cc1	none
Cn1cnnc1SCC(=O)Nc1ncc([N+](=O)[O-])s1	OX1R antag-1 35
CCc1c(C2(O)CCCCC2)[nH]c2ccc(C(F)(F)F)cc12	OX1R antag-1 59, CHO parental Ca 40
N#Cc1ccccc1OCC(=O)OCC(=O)NC1CCS(=O)(=O)C1 (centres undefined)	none
CCCc1cc(C(=O)N2CCCC(C(=O)c3cc(C)c(OC)c(C)c3)C2)n(C)n1 (centres undefined)	OX1R antag-1 37
COc1cc(C(C)=O)ccc1OCC(=O)OC(C)C(=O)c1ccc(F)cc1 (centres undefined)	none
CCC(C)(C)C(=O)Nc1ncc(S(=O)(=O)c2ccc([N+](=O)[O-])cc2)s1	OXTR agonist 33, V1R ag counter 22
Cc1ccc(S(=O)(=O)CC(=O)c2cc3cccc(C)c3oc2=O)cc1	none
O=C(CCC(=O)c1ccc(F)cc1)OCc1nnc(-c2ccc([N+](=O)[O-])cc2)o1	OX1R antag-1 41.2
CC1CCCCC1NC(=O)COC(=O)c1ccc2ncsc2c1 (centres undefined)	none
COc1ccc(COC(=O)CCNC(=O)c2ccc(Cl)cc2)cc1	OX1R antag-1 53
O=C(NCC1COc2ccccc2O1)c1cccc(S(=O)(=O)NCc2ccccc2)c1 (centres undefined)	OX1R antag-1 51
Cc1cccc(NC(=O)c2ccccc2O)c1C	none
CCCCCCc1cc2cc(C(=O)NC)c(=N)oc2cc1O	none
C#CCOCCOCCOCCNc1nc(N2CCN(C(=O)CCCCCCCCCCNC(=O)[C@H]([C@@H](C)CC)n3cc(CCCCCN)nn3)CC2)nc(N2CCN(C(=O)CCCCCCCCCCNC(=O)[C@H](CO)n3cc(CCCCCN)nn3)CC2)n1	OXTR agonist 22, CHO parental Ca 68, V1R ag counter 46
Cc1ccc2cccc(S(=O)(=O)Nc3c(C)n(C)n(-c4ccccc4)c3=O)c2n1	none
O=C(Nc1ccc(S(=O)(=O)N2CCCC2)cc1)c1ccc(CN2CCOCC2)cc1	none
O=C(NCc1ccco1)c1ccc2ccccc2c1	none
O=C(NNC(=O)c1cnccn1)c1cccc([N+](=O)[O-])c1	OX1R antag-1 44
Cc1nc2ccc(NC(=O)[C@H](C)N3C(=O)C4CC=CCC4C3=O)cc2s1 (some centres undefined)	none
Cc1ccc(F)c(N=Cc2c(O)c3ccccc3oc2=O)c1	OX1R antag-1 51
COc1cc(C(C)=O)ccc1COc1ccc(C(=O)O)cc1OC	none
CCCn1c(N)c(C(=O)CN2CCN(S(=O)(=O)c3cccc(Cl)c3)CC2)c(=O)[nH]c1=O	none
Clc1ccc(-c2cn3c(n2)-c2ccccc2C3)cc1Cl	OX1R antag-1 51
Cc1ccc(C2CC(c3ccc(NS(C)(=O)=O)cc3)=NN2C(=O)c2ccco2)cc1 (centres undefined)	none
COc1cc(/C=C2\SC(=S)N(NS(=O)(=O)c3ccccc3)C2=O)ccc1O	OXTR agonist 23.6, CHO parental Ca 44.1, V1R ag counter 40.7
CC(=O)c1ccc(NC(=O)Nc2ccc([N+](=O)[O-])cc2)cc1	CHO parental Ca 35
O=C(c1ccc([N+](=O)[O-])o1)N1CCN(Cc2ccccc2)CC1	OX1R antag-1 30.3
COc1ccccc1N1C(=O)c2cccc3c(C(=O)O)ccc(c23)C1=O	OX1R antag-1 38.1
COc1cccc(OC)c1C(=O)Nc1cccc(S(=O)(=O)Nc2ccccc2Cl)c1	none
CC[C@@]1(O)C(=O)OCc2c1cc1n(c2=O)Cc2cc3c(CN(C)C)c(O)ccc3nc2-1	OX1R antag-1 46
CCN(CC)S(=O)(=O)c1ccc(C)c(NC(=O)Cn2cnc3cc([N+](=O)[O-])ccc3c2=O)c1	none
O=C(C[n+]1ccc(C(=O)c2ccccc2)cc1)Nc1ccccc1OC(F)F	OX1R antag-1 46
COC(=O)N/N=C/c1cc(OC)c(O)c([N+](=O)[O-])c1	OX1R antag-1 51
CC(=O)Nc1ccc(NC(=O)CSc2nnc3ccc(-c4cccnc4)nn23)cc1	OX1R antag-1 50
CC(NC(=O)CN(C)CC(=O)Nc1ccc(Cl)c(C(F)(F)F)c1)c1ccccc1 (centres undefined)	none
CC1=CC2=NC(=O)/C(=C\c3cc(C)n(-c4ccccc4F)c3C)C(=N)N2O1	none
N#CC1=C(N)NC(SCc2ccc(Cl)cc2)=C(C#N)C12CCCCC2	CHO parental Ca 47, OX1R antag-2 54
CC(C)c1cc(C(=O)Nc2cc(Cl)ccc2O)no1	none
Cc1cccc2c1-c1sc(C(=O)Nc3nccs3)cc1CO2	OX1R antag-1 49.9
O=C(NNC(=O)c1ccccc1F)c1cccc(-n2cccc2)c1	none
COc1ccc(OC)c(CCNC(=O)CN2C(=O)COc3ccc(S(=O)(=O)N4CCOCC4)cc32)c1	none
O=c1c(NCCc2ccc(Cl)cc2)c(-c2ccccc2)c1=O	none
N/C(=N/OC(=O)c1cccc([N+](=O)[O-])c1)c1cccc([N+](=O)[O-])c1	none
CCCC1=Nc2cc(C(=O)N3CCC(C(=O)OCC)CC3)ccc2Sc2ccccc21	none
Cc1cc(NC(=O)CCC(=O)N(Cc2ccco2)C(C(=O)NC2CCCC2)c2ccc(F)cc2)no1 (centres undefined)	OX1R antag-1 47
Cc1ccc(S(=O)(=O)N2CCCCC2)cc1C(=O)N1CCCCCC1	none
Cc1ccccc1NC(=O)c1cc(S(=O)(=O)N2CCOCC2)ccc1F	OX1R antag-1 47
COCCn1c(SCC(=O)Nc2ccccc2)nnc1-c1ccoc1C	none
Nc1ncnc2c1ncn2[C@@H]1O[C@H](CO)[C@@H](O)[C@H]1O	none
O=C(Nc1ccc(Cl)c(Cl)c1)OCc1cccnc1	OX1R antag-1 74.5, CHO parental Ca 76.5
Cc1cc(NC(=O)CSc2nnc(NCc3ccccc3)s2)no1	none
CCOC(=O)c1c(NC(=O)CN2CCN(C(=O)c3ccco3)CC2)sc2c1CCCC2	CHO parental Ca 60, OX1R antag-2 70
CCCCC(=O)Nc1nc(C)c(C(C)=O)s1	none
Cc1ccc(Nc2nc(CSc3nnc(-c4cccnc4)n3-c3ccccc3C)cs2)cc1	OX1R antag-1 67.0
Cc1c(NC(=O)/C(C#N)=C/c2ccc(-c3ccccc3Cl)o2)c(=O)n(-c2ccccc2)n1C	OX1R antag-1 75.0
